For assay [1], the target named is T1, Adrenergic receptor alpha-1 (Rattus norvegicus, UniProt P15823+P23944+P43140).
T1 sequence (P15823 whole entry): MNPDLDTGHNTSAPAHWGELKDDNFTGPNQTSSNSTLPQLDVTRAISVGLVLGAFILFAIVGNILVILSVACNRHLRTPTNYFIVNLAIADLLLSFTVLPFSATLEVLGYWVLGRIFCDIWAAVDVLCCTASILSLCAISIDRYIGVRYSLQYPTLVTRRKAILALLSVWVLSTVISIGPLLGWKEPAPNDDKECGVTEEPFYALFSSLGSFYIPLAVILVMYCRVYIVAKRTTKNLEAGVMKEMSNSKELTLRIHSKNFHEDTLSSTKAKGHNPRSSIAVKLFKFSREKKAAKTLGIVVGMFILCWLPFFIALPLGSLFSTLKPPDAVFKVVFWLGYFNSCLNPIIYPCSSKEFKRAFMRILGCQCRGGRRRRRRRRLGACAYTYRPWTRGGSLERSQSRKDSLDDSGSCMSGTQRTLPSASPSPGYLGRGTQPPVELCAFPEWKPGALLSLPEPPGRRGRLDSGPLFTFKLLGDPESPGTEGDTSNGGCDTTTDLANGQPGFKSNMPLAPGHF
T1 sequence (P23944 whole entry): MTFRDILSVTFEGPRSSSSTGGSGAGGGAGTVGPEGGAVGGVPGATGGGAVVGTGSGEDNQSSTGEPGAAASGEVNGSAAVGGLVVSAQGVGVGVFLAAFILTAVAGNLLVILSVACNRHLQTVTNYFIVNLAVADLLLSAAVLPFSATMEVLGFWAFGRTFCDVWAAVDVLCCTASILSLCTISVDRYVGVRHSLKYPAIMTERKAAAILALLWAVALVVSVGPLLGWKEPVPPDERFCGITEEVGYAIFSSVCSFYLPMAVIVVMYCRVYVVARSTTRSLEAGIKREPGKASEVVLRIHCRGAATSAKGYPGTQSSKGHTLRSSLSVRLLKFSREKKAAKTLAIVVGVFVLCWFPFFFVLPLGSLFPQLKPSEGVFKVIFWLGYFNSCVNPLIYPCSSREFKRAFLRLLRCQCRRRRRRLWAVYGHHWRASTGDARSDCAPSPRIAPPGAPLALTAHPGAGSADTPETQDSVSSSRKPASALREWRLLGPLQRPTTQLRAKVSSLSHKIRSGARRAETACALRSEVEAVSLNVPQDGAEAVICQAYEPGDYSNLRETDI
T1 sequence (P43140 whole entry): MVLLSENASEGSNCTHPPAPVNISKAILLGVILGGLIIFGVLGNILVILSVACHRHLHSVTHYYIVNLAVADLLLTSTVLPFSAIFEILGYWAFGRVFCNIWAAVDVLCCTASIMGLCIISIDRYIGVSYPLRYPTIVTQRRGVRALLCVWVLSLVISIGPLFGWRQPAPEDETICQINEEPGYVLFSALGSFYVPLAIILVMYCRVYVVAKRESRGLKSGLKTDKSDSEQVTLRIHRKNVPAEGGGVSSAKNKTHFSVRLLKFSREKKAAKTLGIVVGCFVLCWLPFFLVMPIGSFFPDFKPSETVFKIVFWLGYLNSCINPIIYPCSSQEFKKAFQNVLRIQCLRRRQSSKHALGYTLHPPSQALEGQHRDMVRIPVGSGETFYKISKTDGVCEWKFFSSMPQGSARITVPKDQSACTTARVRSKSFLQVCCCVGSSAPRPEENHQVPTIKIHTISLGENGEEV
The assay is described as follows: Binding affinity against alpha-1 adrenergic receptor in rat using [3H]prazosin as radioligand. In short, it runs like this: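 Male Sprague-Dawley rat liver membranes (50-150 µg/mL protein) in 50 mM Tris-HCl pH 7.7 with [3H]prazosin. Incubated 50 min at 25 °C; phentolamine 10^-5 M defined nonspecific binding. At least four concentrations from 10^-10 to 10^-3 M, each in duplicate. Bound ligand was filtered and counted by scintillation.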

For assay [2], the target named is T2, Adrenergic receptor alpha-2 (Rattus norvegicus, UniProt P22086+P19328+P22909).
T2 sequence (P22086 whole entry): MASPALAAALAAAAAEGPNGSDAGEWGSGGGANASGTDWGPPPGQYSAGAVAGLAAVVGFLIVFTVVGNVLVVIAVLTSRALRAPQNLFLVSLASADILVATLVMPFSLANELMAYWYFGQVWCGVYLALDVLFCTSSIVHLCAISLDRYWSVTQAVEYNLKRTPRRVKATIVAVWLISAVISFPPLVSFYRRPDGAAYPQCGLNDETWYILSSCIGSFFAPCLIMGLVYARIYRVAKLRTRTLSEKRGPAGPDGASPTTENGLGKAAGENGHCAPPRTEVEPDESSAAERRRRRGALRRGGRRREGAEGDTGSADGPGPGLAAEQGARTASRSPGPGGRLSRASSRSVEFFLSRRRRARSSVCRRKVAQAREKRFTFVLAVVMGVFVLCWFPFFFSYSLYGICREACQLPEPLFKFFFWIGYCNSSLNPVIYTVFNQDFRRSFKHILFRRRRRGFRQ
T2 sequence (P19328 whole entry): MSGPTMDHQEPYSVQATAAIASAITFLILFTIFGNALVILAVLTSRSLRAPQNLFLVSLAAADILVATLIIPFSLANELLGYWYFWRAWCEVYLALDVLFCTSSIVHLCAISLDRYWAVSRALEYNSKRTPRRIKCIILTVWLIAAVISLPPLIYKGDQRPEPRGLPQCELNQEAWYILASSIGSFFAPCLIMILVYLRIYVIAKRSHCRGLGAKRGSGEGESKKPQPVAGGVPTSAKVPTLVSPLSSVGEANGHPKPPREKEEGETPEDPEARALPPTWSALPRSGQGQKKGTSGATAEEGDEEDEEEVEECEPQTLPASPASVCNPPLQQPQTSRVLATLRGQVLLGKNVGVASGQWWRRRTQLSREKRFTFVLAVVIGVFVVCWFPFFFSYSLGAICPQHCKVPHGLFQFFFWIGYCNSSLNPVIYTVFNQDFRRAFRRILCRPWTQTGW
T2 sequence (P22909 whole entry): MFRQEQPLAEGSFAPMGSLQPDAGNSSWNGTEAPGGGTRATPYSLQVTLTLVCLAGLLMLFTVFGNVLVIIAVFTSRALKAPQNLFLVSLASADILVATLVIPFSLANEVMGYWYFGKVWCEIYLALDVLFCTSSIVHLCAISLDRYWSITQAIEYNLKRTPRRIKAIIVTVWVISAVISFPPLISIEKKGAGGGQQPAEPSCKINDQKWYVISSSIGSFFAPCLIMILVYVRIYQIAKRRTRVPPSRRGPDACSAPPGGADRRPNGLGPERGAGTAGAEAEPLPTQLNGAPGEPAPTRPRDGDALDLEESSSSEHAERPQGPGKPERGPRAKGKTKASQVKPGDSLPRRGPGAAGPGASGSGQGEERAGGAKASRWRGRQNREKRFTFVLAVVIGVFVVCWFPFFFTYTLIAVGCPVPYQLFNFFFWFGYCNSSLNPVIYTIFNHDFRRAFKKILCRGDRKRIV
In words: Binding affinity towards alpha-2 adrenergic receptor in rat using [3H]rauwolscine as radioligand. The procedure, abridged: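 Male Sprague-Dawley rat cerebral cortex membranes (50-150 µg/mL protein) in 50 mM Tris-HCl pH 7.7 with [3H]rauwolscine. Incubated 2 h at 4 °C; phentolamine 10^-5 M defined nonspecific binding. At least four concentrations from 10^-10 to 10^-3 M, each in duplicate. Bound ligand was filtered and counted by scintillation.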

Assay [3] has as its target Adrenergic receptor alpha (Rattus norvegicus) (UniProt P15823+P23944+P43140+P22086+P19328+P22909). In words: Relative affinities for Alpha1 and alpha-2 adrenergic receptors in rat.

In turn, `Brc1c(NC2=NCCN2)ccc2nccnc12` [BRIMONIDINE] showed a Ki in assay [1] of 0.74 µM.
Take `NCC1CCCCc2c1ccc(O)c2O` (configuration not stated): the Ki is 0.88 µM in assay [2] and 27 µM in assay [1]. Further, the Ratio in assay [3] was determined as 30.
The like results for `CCNCC1CCCc2c1ccc(O)c2O` (configuration not stated) were, in that order, 0.2 µM, 7.9 µM and 40.
As for `CN(C)CC1CCCc2c1ccc(O)c2O` (configuration not stated), the Ki amounted to 0.66 µM in assay [2] and 13 µM in assay [1].
The like results for `NCC1CCCc2cc(O)c(O)cc21` (configuration not stated) were, in that order, 5.1 µM and 15 µM.
In the case of `CN(C)CC1CCc2c1ccc(O)c2O` (configuration not stated), the Ki in assay [2] turned out to be 0.025 µM; in assay [1], 6.9 µM. Moreover, the Ratio in assay [3] is 270.
Consider `CC(C)NCC1CCCc2c1ccc(O)c2O` (configuration not stated), for which the results for the Ki in assay [2] and in assay [1] were 4.7 µM and 6.6 µM, respectively.
On to `CN(C)CC1Cc2c1ccc(O)c2O` (configuration not stated), for which the Ki was found to be 0.021 µM in assay [2] and 3.3 µM in assay [1]. Further, the Ratio in assay [3] is 160.
Molecule `NCC(O)c1cc(O)c(O)cc1F` (configuration not stated) returned a Ki in assay [1] of 0.65 µM.
`NCC1CCc2cc(O)c(O)cc21` (configuration not stated): the values for the Ki in assay [2] and in assay [1] were 0.52 µM and 26 µM, respectively.
For the molecule `CCNCC1CCc2c1ccc(O)c2O` (configuration not stated), the Ki in assay [2] is 0.13 µM; in assay [1] it was 2.5 µM. In addition, in assay [3], the Ratio worked out at 20.
For the molecule `NCC1Cc2cc(O)c(O)cc21` (configuration not stated), the inhibition constant (Ki) in assay [2] came out at 0.2 µM; in assay [1], 5 µM.
`NCC1CCCc2c1ccc(O)c2O` (configuration not stated): the Ki is 0.047 µM in assay [2] and 13 µM in assay [1].
Regarding `CC(C)NCC1CCc2c1ccc(O)c2O` (configuration not stated), the Ki in assay [2] stood at 0.66 µM; in assay [1], 4.6 µM. For the same molecule, the Ratio in assay [3] amounted to 6.9.
The like results for `CCN(CC)CC1CCCc2c1ccc(O)c2O` (configuration not stated) were, in that order, 0.25 µM, 3.1 µM and 13.
Consider `CC(C)NCC1CCc2cc(O)c(O)cc21` (configuration not stated), for which the inhibitory constant (Ki) in assay [2] was determined as 3.8 µM; in assay [1] it was 11 µM.
The like results for `CNCC1CCCc2c1ccc(O)c2O` (configuration not stated) were, in that order, 0.044 µM and 7.9 µM.
On to `CCN(CC)CC1CCc2c1ccc(O)c2O` (configuration not stated), for which the figures for the Ki in assay [2] and in assay [1] were 0.32 µM and 3.6 µM, respectively. Moreover, the Ratio in assay [3] is 11.
For the molecule `NCC(O)c1ccc(O)c(O)c1F` (configuration not stated), the figures for the Ki in assay [2] and in assay [1] were 1.4 µM and 25 µM, respectively.
With `NCC1CCc2c1ccc(O)c2O` (configuration not stated), the Ki in assay [2] stood at 0.015 µM; in assay [1] it was 8.6 µM. Also, the Ratio in assay [3] was determined as 560.
For the molecule `NCC1Cc2c1ccc(O)c2O` (configuration not stated), the Ki in assay [2] was 0.17 µM; in assay [1], 16 µM. Further, the Ratio in assay [3] was 98.
On to `CN(C)CC1CCc2cc(O)c(O)cc21` (configuration not stated), for which the Ki came to 0.86 µM in assay [2] and 13 µM in assay [1].
`CNCC1CCc2c1ccc(O)c2O` (configuration not stated): the Ki in assay [2] was found to be 0.007 µM; in assay [1], 2 µM. The Ratio in assay [3] is 290.
In the case of `CCCN(CCC)CC1CCc2cc(O)c(O)cc21` (configuration not stated), the Ki in assay [2] was 0.69 µM; in assay [1], 29 µM.
On to `CNCC1CCCc2cc(O)c(O)cc21` (configuration not stated), for which the Ki in assay [2] turned out to be 1.3 µM; in assay [1], 8.7 µM.
As to `CCCN(CCC)CC1CCc2c1ccc(O)c2O` (configuration not stated), the Ki in assay [2] is 0.47 µM; in assay [1] it was 7.4 µM. Moreover, the Ratio in assay [3] came out at 16.
Take `CCCN(CCC)CC1CCCc2cc(O)c(O)cc21` (configuration not stated): the Ki in assay [2] was 0.6 µM; in assay [1], 16 µM.
The like results for `CCCN(CCC)CC1CCCc2c1ccc(O)c2O` (configuration not stated) were, in that order, 0.18 µM and 7.9 µM.
Consider `NCC1CCCCc2cc(O)c(O)cc21` (configuration not stated), for which the values for the Ki in assay [2] and in assay [1] were 19 µM and 11 µM, respectively.
The like results for `CN(C)CC1CCCc2cc(O)c(O)cc21` (configuration not stated) were, in that order, 0.7 µM and 13 µM.
For `CC(C)NCC1CCCc2cc(O)c(O)cc21` (configuration not stated), in that order: 2.5 µM and 14 µM.

These data come from ChEMBL document CHEMBL1122942, “Conformationally defined adrenergic agents. 1. Design and synthesis of novel alpha 2 selective adrenergic agents: electrostatic repulsion based conformational prototypes” (J Med Chem, 1985).
